Assay outcomes: PubChem, several laboratories
Mot1-301 SUMO: yeast Mot1-301 growth rescue at high temperature, primary screen, SUMOylation pathway inhibitor project, S. cerevisiae, ATP luminescence, 38.5C; growth rescue, % at 18.8 µM; AID 2716, 2010; actives 1% (n = 320,000); S. cerevisiae Mot1-301 growth rescue; percent above DMSO median, 100 means doubled;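 active means every valid replicate shows activation above 250% relative to neutral control wells; inactive means the rest, any valid replicate at or below 250%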;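 further: OY570 slx delta 5 strain wells were the positive control but not used for scaling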
KCNQ1 block: inhibitors of human KCNQ1 channel, primary screen, cell-based, thallium flux, high-throughput; AID 2642, 2010; actives 1.3% (n = 310,000); B-score at 10 µM; CHO-K1 KCNQ1, FluxOR thallium flux fluorescence; active compounds read high; Potassium voltage-gated channel subfamily KQT member 1 (Homo sapiens), P51787;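 active means compounds whose thallium flux B-score, printed positive for inhibition, exceeds three library SD while starting fluorescence stays within three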;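 further: channel opened by potassium depolarization with thallium stimulus after 20 min compound exposure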
KCC2 mod: KCC2 cotransporter modulators, thallium flux, primary screen, cell-based, HEK293 KCC2, FluoZin-2 fluorescence, MLSMR. Solute carrier family 12 member 5 (Homo sapiens), Q9H2X9. KCC2 cells, thallium flux FluoZin-2 fluorescence. B-score of Tl+ flux slope (higher = more flux/activation; lower = inhibition) at 10 µM. actives 2.2% (n = 190,000);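 active means thallium flux slope and its plate-corrected score both differing from the plate sample mean at a set confidence after two filtering rounds, in either direction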;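 further: slope of fluorescence scaled to starting intensity during 10 to 20 s after thallium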
KCNQ1 pot: potentiators or activators of KCNQ1 channel, primary screen, cell-based, thallium flux, high-throughput; Potassium voltage-gated channel subfamily KQT member 1 (Homo sapiens), P51787; CHO-K1 KCNQ1, thallium flux FluxOR fluorescence; active compounds read high; B-score at 10 µM; actives 0.35% (n = 310,000); AID 2648, 2010;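 active means fluorescence ratio B-score, a plate-corrected score, at least three library SD, with initial intensity B-score within 5 SD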
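assay system = KCNQ1-transfected CHO-K1 cells | medium = assay buffer with matched DMSO | probe or stimulus = depolarizing K+/Tl+ stimulus, K2SO4 and Tl2SO4 each 12.5 mM in 5x stock | dosing = single dose | incubation = dye 90 min, compound 20 min, room temperature | detection = kinetic FluxOR fluorescence, 10 s baseline plus 110 s post-stimulus | evaluation = ratio B score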
AI-2 QS mod: Vibrio harveyi AI-2 quorum sensing modulators, primary screen, JMH597 strain, luminescence/OD600 ratio. Vibrio harveyi JMH597 AI-2 luminescence/OD600 ratio, 9 h; active compounds read low; strain lacks LuxN and CqsS sensors; 0 = neutral-control median. activity change, % at 7.5 µM. actives 0.4% (n = 300,000); in the data active means activity change below about -75%, passing the limit was not always enough;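 further: luminescence divided by OD600 gain over 9 h not by final OD600 alone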
hERG protect: hERG rescue from dofetilide block, primary screen, cell-based, CHO-hERG, FluxOR thallium flux, dofetilide IC70 | dofetilide IC70 present | activation (rescue from dofetilide block), less the hit threshold, % at 10 µM | actives 0.51% (n = 310,000);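 active means activation above the mean of controls blocked by dofetilide plus 5 SD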;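 further: thallium influx through hERG after potassium depolarization seen as dye fluorescence rise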
Starred values were filed as active, the others as inactive; i = inactive; / = not tested or not shown. Compounds with a hit are over-represented: about 4.2% of the library has one in this group of screens.

SMILES | Mot1-301 SUMO | KCNQ1 block | KCC2 mod | KCNQ1 pot | AI-2 QS mod | hERG protect
O=C(Nc1ccccc1C(=O)O)c1cncc(Br)c1 | -8 | i | / | i | 7 | 6.6*
C/C(=N\NC(=S)NCCc1ccccc1)c1ccc(C)cc1 | -11 | i | 2.9* | i | 37 | -12
Cc1ccc(C(=O)OCC(=O)Nc2sc3c(c2C#N)CCCCC3)cc1NC(=O)c1ccco1 | -3 | i | -0.09 | i | 27 | -10
Cc1cccc(S(=O)(=O)c2c(N)n(Cc3ccco3)c3nc4ccccc4nc23)c1 | -11 | 6* | -5.5* | i | 13 | -10
CN(C)c1ccc(/C=C2\Oc3ccc(C#Cc4cccc(N)c4)cc3C2=O)cc1 | 12 | / | / | / | / | /
CC[C@@]1(O)C(=O)OCc2c1cc1n(c2=O)Cc2cc3c(N)cccc3nc2-1 | 0 | i | / | i | 25 | -3
O=C(NC1CCCCC1)N1CCC(n2cnc3ccccc32)CC1 | -9 | i | 0.17 | i | 4 | 6.2*
O=C1C2CCCN2C(=O)N1CCCCN1CCN(c2cccc(Cl)c2)CC1 (stereo not drawn) | -2 | i | / | i | 19 | -9
COC(=O)c1ccc(NC(=O)Cn2nc(C)c3ccccc3c2=O)cc1 | 1 | i | / | i | -96* | -7
O=C(C1CCCN(C2CC(=O)N(c3ccc(F)cc3)C2=O)C1)N1CCCC1 (stereo not drawn) | 198 | i | / | i | 30 | -4
CNC(=O)NC(=O)CSc1ccc(NC(C)=O)cc1 | 4 | i | 0.43 | i | 3 | -16
CCNC(=S)N/N=C/c1cccc(/C=N/NC(=S)NCC)c1 | 9 | i | -2.3 | i | 23 | -6
COc1ccc(OCc2cccc(C(=O)Nc3ccc(CN4CCCCC4)cc3)c2)cc1 | 7 | i | -0.57 | i | 14 | -13
COc1ccc(NC(=S)NNC(=O)COc2ccc(Cl)cc2Cl)cc1 | / | i | 3.7 | i | -4 | -8
c1ccc(CSc2ccc(-c3ccco3)nn2)cc1 | / | i | -0.58 | i | -77* | -3
CCOC(=O)C1CCN(C(=O)c2cc(S(=O)(=O)N3CCOCC3)c(Cl)cc2Cl)CC1 | 285* | i | -0.15 | i | 34 | -10
Cc1cc(/C=C2\C(=N)N3N=C(C(C)C)SC3=NC2=O)c(C)n1Cc1ccccc1 | 19 | i | 2.1 | 20* | 8 | -5
Oc1c(Cl)cc(Cl)cc1C=Nc1ccc(Br)cc1 | 38 | i | -1.6 | i | -5 | 5.0*
O=C(Nc1nc(-c2cccc([N+](=O)[O-])c2)cs1)C(c1ccccc1)c1ccccc1 | / | 11* | 0.31 | i | 2 | -10
O=C(CCC(=O)N1CCc2ccccc2C1)NCCc1ccc(Cl)cc1 | 9 | i | / | i | 26 | -20
Cc1ccc2nc(-c3ccc(NC(=S)NC4CC(C)(C)NC(C)(C)C4)cc3)sc2c1 | 101 | 8* | -2.3 | i | 33 | -32
COc1ccc(NC(=O)C(=O)NNC(=O)C(C)Oc2ccc(Cl)cc2Cl)cc1 (stereo not drawn) | 15 | i | 76* | 108* | 23 | 35*
Cc1c(C)n(Cc2ccc(F)cc2)c2ccc(C(=O)N3CCN(c4ccccn4)CC3)cc12 | -10 | 6* | / | i | 9 | -9
O=C(CS(=O)(=O)Cc1ccccc1)Nc1nc2c(s1)CCCC2 | -3 | i | -1.1 | i | 30 | -6
COc1ccc(N(CC(=O)O)S(=O)(=O)c2ccc(C)cc2)cc1Cl | 6 | i | / | i | 17 | -5
SMILES | Mot1-301 SUMO | KCNQ1 block | KCC2 mod | KCNQ1 pot | AI-2 QS mod | hERG protect
CCCC(=O)n1nc(-c2ccc(C)cc2)nc1NCc1ccco1 | 91 | i | -1.1 | 10* | 4 | -13
CCCCCCN(C(=O)CCCCCN1C(=O)NC(c2ccccc2)C(C(=O)OCc2ccccc2)=C1C)C(C(=O)NCCCC)c1ccc(OCC(=O)OC)c(C(=O)OC)c1 (stereo not drawn) | / | / | -1.2 | / | / | /
FC(F)Sc1ccc(NC(=S)NCC2CCCCC2)cc1 | -1 | 9* | -1.4 | i | 7 | -16
COc1ccccc1CN(C)C(=O)c1ccc(S(=O)(=O)Nc2c(C)n(C)n(-c3ccccc3)c2=O)cc1 | 7 | / | / | / | / | /
N#Cc1ccccc1CSc1nnc(Cc2ccccc2)o1 | 348* | i | -1.1 | i | -4 | -6
O=C1CSC(=S)N1/N=C/c1cc(Br)ccc1O | -17 | i | / | i | 83 | 7.1*
COc1ccc2c(c1)cc(C(=O)N[C@H](C(=O)N1CCC[C@H]1C(=O)O)C(C)C)n2C | 419* | i | / | i | 19 | -4
Cc1c(C(=O)Nc2ccc3c(c2)OCCO3)sc2ncnc(N3CCCCC3C)c12 (stereo not drawn) | -4 | i | / | i | 5 | -16
COc1ccc(NS(=O)(=O)N2CCOCC2)cc1 | -5 | i | / | i | 16 | -3
Cc1sc2ncnc(NCC3COc4ccccc4O3)c2c1C (stereo not drawn) | 5 | i | -1.8 | i | -11 | -21
O=C(Nc1nc2cc3c(cc2s1)OCO3)c1ccco1 | / | i | 0.78 | i | 13 | -7
Cc1ccc(S(=O)(=O)N2CCOC2CNC(=O)C(=O)NCCN2CCOCC2)cc1 (stereo not drawn) | -11 | i | / | i | 0 | -5
CCC(=O)N1CCN(c2ccccc2NC(=O)COc2cccc(C)c2)CC1 | 179 | i | 13* | i | 8 | -19
CO/N=C/c1ccc(N2CCN(C(=O)c3ccc(Cl)cc3Cl)CC2)c([N+](=O)[O-])c1 | 49 | 7* | -0.42 | i | 34 | -20
COC(=O)c1sccc1NC(=O)c1cccc(OC)c1 | -10 | i | / | i | 2 | -8
COc1cc(C2NC(=O)NC(C)=C2C(=O)OCC2CCCCC2)ccc1O (stereo not drawn) | -1 | i | / | i | / | 7.1*
CN(Cc1ccccc1)C(=O)CC(=O)N(C)Cc1ccccc1 | -7 | i | / | i | 1 | -3
CN(C)CCCNS(=O)(=O)c1ccc(N2CCC(c3ccc(Cl)cc3)=N2)cc1 | 36 | 9* | / | i | -8 | 8.7*
COCC(=O)Nc1ccc(S(=O)(=O)NCC2CCCO2)cc1 (stereo not drawn) | -19 | i | / | i | 3 | -5
